The source of these data is ChEMBL document CHEMBL1629639, “Selectivity of TMC207 towards mycobacterial ATP synthase compared with that towards the eukaryotic homologue” (Antimicrob Agents Chemother, 2009).

Values after ≈ are worked out from the molar mass of the structure shown. Active and inactive are the calls of the source. The rule behind the calls is not given here. Where only a bound is given, the exact number is not on record here.

Assay [1] is filed under the species Mus musculus. Briefly: Inhibition of ATP synthase in M18 mouse liver mitochondria assessed as inhibition of oxygen consumption. Put shortly:
(§1)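 Mitochondria freshly isolated from M18 mouse liver or bovine heart. Oxygen was read by Clark electrode at 37°C in 20 mM Tris-HCl pH 7.3, 85 mM KCl, 5 mM KH2PO4, 2.3 mM MgCl2, 25 mM creatine and 25 mM phosphocreatine, with an ADP-regenerating system. Succinate energised the membrane; rotenone blocked complex I. Inhibition was taken as the fall in state III O2 rate. Oligomycin 0.6 μM served as control. Mean±SD of three independent experiments.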

Assay [2] is described as follows: Inhibition of human ATP synthase mediated ATP production at 100 nM. Put shortly:
(§2)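 OVCAR3 cells were grown in DMEM with 10% FBS and penicillin-streptomycin. Isolated mitochondria (250 μg/ml) and sonicated submitochondrial particles without outer membrane (150 μg/ml) were incubated 1 h at 25°C with compound and an ADP-regenerating system. ATP formed was quantified spectrophotometrically from glucose-6-phosphate oxidation with NADP+. Controls were DCCD 5 μM and oligomycin 1 μM.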

Assay [3] deals with OVCAR-3. The experiment in a line: Inhibition of ATP synthase mediated ATP production in human OVCAR3 cells. It is filed as cell-based. In outline: as §2
Assay [4] relates to Mycobacterium tuberculosis. The experiment in a line: Antimicrobial activity against Mycobacterium tuberculosis. The assay is classed as functional.
Assay [5] deals with OVCAR-3. Briefly: Inhibition of ATP synthase mediated ATP production in human OVCAR3 cells at 1 uM. The assay is classed as cell-based. In outline: as §2
For assay [6], the system named is Mycolicibacterium smegmatis. The experiment in a line: Antimicrobial activity against Mycobacterium smegmatis. It is filed as functional.
Assay [7] concerns the target T1, Putative uncharacterized protein atpE (Mycolicibacterium smegmatis, UniProt Q5TIX5). Briefly: Inhibition of Mycobacterium smegmatis MC2 155 ATP synthase subunit c-mediated ATP production at 100 nM. Put shortly: (§3)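 Inverted membrane vesicles from M. smegmatis mc²155 incubated with compound at 25°C for 1 h with an ADP-regenerating system. ATP formed was quantified spectrophotometrically by following glucose-6-phosphate oxidation with NADP+. Controls were DCCD (100 μM) and oligomycin (1 μM). IC50 taken from the concentration-response of ATP synthesis.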

The species named for assay [8] is Bos taurus. Briefly: Inhibition of ATP synthase in bovine heart mitochondria assessed as effect on oxygen consumption at 175 uM. Put shortly: as §1
For assay [9], the species on record is Mus musculus. The experiment in a line: Inhibition of ATP synthase in M18 mouse liver mitochondria assessed as effect on oxygen consumption at 175 uM. In outline:
as §1

Assay [10] addresses T1, Putative uncharacterized protein atpE. Briefly: Inhibition of Mycobacterium smegmatis MC2 155 ATP synthase subunit c-mediated ATP production. Put shortly:
as §3

Assay [11] is filed under the species Bos taurus. Briefly: Inhibition of ATP synthase in bovine heart mitochondria assessed as inhibition of oxygen consumption. The following applies: concentration not given here. Put shortly:
as §1

The test system of assay [12] is OVCAR-3. Briefly: Inhibition of ATP synthase mediated ATP production in human OVCAR3 cells at 200 uM. It is filed as cell-based. In outline: as §2
In assay [13] the test system is OVCAR-3. Briefly: Inhibition of ATP synthase mediated ATP production in human OVCAR3 cells at 5 uM. The assay is classed as cell-based. Put shortly:
as §2

T1 sequence (Q5TIX5 whole entry): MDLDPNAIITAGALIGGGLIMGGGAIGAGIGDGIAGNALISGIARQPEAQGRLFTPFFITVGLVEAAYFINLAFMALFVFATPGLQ

A word on the inhibition: it is how much of the control response was suppressed. In general, IC50 refers to the concentration needed to halve the response being measured. In general, MIC refers to the least concentration at which growth counts as inhibited. Low readings indicate inhibition by little substance, high ones a need for much substance. With `COc1nc2ccc(Br)cc2cc1[C@@H](c1ccccc1)[C@@](O)(CCN(C)C)c1cccc2ccccc12` [BEDAQUILINE], the inhibition in the assay filed under Mus musculus [1] was over 80%; in the assay with OVCAR-3 [5], over 90%; in the assay listed under Bos taurus [11], over 50%; in the assay with OVCAR-3 [12] it was 35%; in the assay with OVCAR-3 [13] it was over 90%. In addition, the results for the IC50 in assay [2], in assay [7] and in [10] were over 200000 nM, 10 nM and 10 nM, respectively. For the same molecule, the inhibition result with OVCAR-3 [3], in the assay filed under Bos taurus [8] and in the assay listed under Mus musculus [9] was “inactive” in each case. Further, the MIC came out at 0.03 µM (≈ 0.0167 µg/mL) in assay [4] and 0.015 µM (≈ 0.00833 µg/mL) in assay [6].
